From ChEMBL document CHEMBL1129331, “Synthesis and physicochemical, biological, and pharmacological properties of new bile acids amidated with cyclic amino acids” (J Med Chem, 1996)
Values after ≈ are worked out from the molar mass of the structure shown.

Tests used:
[1] = test system: Rattus norvegicus; assay: Secretion of Bile acids in Bile Fistula rats after the iv administration of compound, expressed as the residual secretion rate; type: ADME, organism-based; details: in vivo
In short: (§1)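 Male Sprague-Dawley rats (300-330 g), urethane-anesthetized, bile duct cannulated. After 1 h baseline, sodium salt infused via femoral vein at 10 μmol/min/kg for 1 h; bile collected at 15-min intervals for 3 h. Flow measured gravimetrically; bile acids, cholesterol and phospholipid measured enzymatically. Smax and Tmax read from secretion-time plots; Rs is the rate at hour 3. Mean ± SD, n=6.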

[2] = test system: Rattus norvegicus; assay: Secretion of Bile in Bile Fistula rats after the iv administration of compound, expressed as the residual secretion rate i; type: ADME, organism-based; details: in vivo; in short: as §1
[3] = test system: Rattus norvegicus; assay: Secretion of cholesterol in Bile Fistula rats after the iv administration of compound, expressed as the residual secretion rate; type: ADME, organism-based; details: in vivo; in short: as §1
[4] = test system: Rattus norvegicus; assay: Secretion of phospholipid in Bile Fistula rats after the iv administration of compound, expressed as the residual secretion rate i; type: ADME, organism-based; details: in vivo; in short: as §1
[5] = Water solubility was determined; type: ADME; details: read-out: WS
In short: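 Protonated form; measured on saturated solutions at pH 1.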

[6] = test system: Rattus norvegicus; assay: Alkaline phosphatase in Bile Fistula rats after iv coinfusion of TCDCA and compound.; type: ADME, organism-based; details: in vivo
In short: (§2)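 Bile fistula Sprague-Dawley rats (200-250 g). TCDCA and test bile acid given as sodium salts, coinfused via jugular vein, each at 8 μmol/min/kg for 1 h. Bile collected at 30-min intervals for 3 h. Calcium, ALP and LDH in bile measured enzymatically; bile acid composition by HPLC (65% methanol, 15 mM ammonium acetate, pH 5.4). Mean ± SD.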

[7] = test system: Rattus norvegicus; assay: Lactate dehydrogenase in Bile Fistula rats after iv coinfusion of TCDCA and compound.; type: ADME, organism-based; details: in vivo; in short: as §2
[8] = Critical Micellar concentration was determined; type: ADME
In short: (§3)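 Measured in water from surface tension, using the maximum bubble-pressure method.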

[9] = test system: Rattus norvegicus; assay: Bile flow in Bile Fistula rats after iv coinfusion of TCDCA and compound.; type: ADME, organism-based; details: in vivo; in short: as §2
[10] = test system: Rattus norvegicus; assay: Calcium output in Bile Fistula rats after iv coinfusion of TCDCA and compound.; type: ADME, organism-based; details: in vivo; in short: as §2
[11] = test system: Rattus norvegicus; assay: Maximum biliary secretion rate of TCDCA after iv coinfusion in Bile fistula rats.; type: ADME, organism-based; details: in vivo; in short: as §2
[12] = test system: Rattus norvegicus; assay: Maximum biliary secretion rate of bile acids after iv coinfusion in Bile fistula rats.; type: ADME, organism-based; details: in vivo; in short: as §2
[13] = test system: Rattus norvegicus; assay: Secretion of Bile acids in Bile Fistula rats after the iv administration of compound, expressed as the maximum secretion rate i; type: ADME, organism-based; details: in vivo; in short: as §1
[14] = test system: Rattus norvegicus; assay: Secretion of Bile in Bile Fistula rats after the iv administration of compound, expressed as the maximum secretion rate; type: ADME, organism-based; details: in vivo; in short: as §1
[15] = test system: Rattus norvegicus; assay: Secretion of cholesterol in Bile Fistula rats after the iv administration of compound, expressed as the maximum secretion rate i; type: ADME, organism-based; details: in vivo; in short: as §1
[16] = test system: Rattus norvegicus; assay: Secretion of phospholipid in Bile Fistula rats after the iv administration of compound, expressed as the maximum secretion rate i; type: ADME, organism-based; details: in vivo; in short: as §1
[17] = Relative lipophilicity was determined; type: physicochemical; details: C-18 reverse phase HPLC
In short: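 C-18 reverse-phase HPLC run isocratically at 0.9 mL/min. Mobile phase 65% (v/v) aqueous methanol with 2 mM ammonium acetate, pH 7, so that all bile acids are fully ionized.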

[18] = test system: cholylglycine hydrolase; assay: The compound was incubated with cholylglycine hydrolase and tested for determining the stability towards C-24 Deamination; type: ADME; details: cholylglycine hydrolase
[19] = (§4) The compound was incubated with human stools and tested for determining the stability towards 7-dehydroxylation; type: ADME, organism-based
In short: (§5)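 Homogenized fresh human stool (500 mg) in 5 mL chopped meat-glucose medium; bile acid added at 0.05 mM final; 37 °C. Sampled at 0–72 h and stopped with 30% KOH. Bile acids recovered by C-18 solid-phase extraction, then analyzed by TLC and by HPLC with 75% methanol/15 mM ammonium acetate, pH 5.4.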

[20] = (§6) Partition coefficient (logP); type: physicochemical; details: octanol/water
In short: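 Octanol/water partition coefficient of the protonated species, calculated rather than measured.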

[21] = Acidity constant was determined; type: ADME
[22] = Critical micellar pH was determined
In short: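 20 mL of 50 mM bile salt solution titrated with 0.1 M HCl. CMpH is taken as the pH at which precipitate of the protonated form is first seen by turbidity at 500 nm. Confirmed by back-titration with 0.1 M NaOH until the suspension clears.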

[23] = test system: Rattus norvegicus; assay: Secretion of phospholipid in Bile Fistula rats after the iv administration of compound, expressed as the residual secretion rate; type: ADME, organism-based; details: in vivo
In short: (§7)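 Anaesthetised (ethyl carbamate) male Sprague-Dawley rats, 300-330 g, bile duct cannulated; after 1 h baseline, bile acid sodium salts infused via femoral vein at 10 μmol/min/kg for 1 h. Bile collected 3 h at 15 min intervals; flow gravimetric; BA, cholesterol, phospholipid by enzymatic assays. Smax, Tmax from secretion-vs-time plots; Rs = rate at third hour. n=6, mean ± SD.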

[24] = Critical Micellar concentration of the compound. was determined; type: ADME; in short: as §3
[25] = test system: Rattus norvegicus; assay: Maximum biliary secretion rate of TCDCA after iv confusion in Bile fistula rats.; type: ADME, organism-based; details: in vivo
[26] = test system: Rattus norvegicus; assay: Maximum biliary secretion rate of bile acids after iv confusion in Bile fistula rats.; type: ADME, organism-based; details: in vivo
[27] = test system: Rattus norvegicus; assay: Secretion of Bile acids in Bile Fistula rats after the iv administration of compound, expressed as the maximum secretion rate; type: ADME, organism-based; details: in vivo; in short: as §7
[28] = test system: Rattus norvegicus; assay: Secretion of phospholipid in Bile Fistula rats after the iv administration of compound, expressed as the maximum secretion rate; type: ADME, organism-based; details: in vivo; in short: as §7
[29] = as §6; type: physicochemical; details: octanol/water; remark: listed apart in the source
[30] = as §4; type: ADME, organism-based; remark: listed apart in the source
In short: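 Homogenised fresh human stool (500 mg) in 5 mL chopped meat-glucose medium with bile acid at 0.05 mM final, incubated at 37 °C; stopped with 30% KOH at 0, 4, 8, 16, 20, 24 and 72 h. Supernatant extracted on C-18 solid phase, analysed by TLC and HPLC (aqueous methanol 75%, 15 mM ammonium acetate, apparent pH 5.4).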

[31] = test system: Rattus norvegicus; assay: Secretion of Bile in Bile Fistula rats after the iv administration of compound, expressed as the residual secretion rate; type: ADME, organism-based; details: in vivo; in short: as §7
[32] = The compound was incubated with human stools and tested for determining the stability towards C-24 Deamination; type: ADME, organism-based; details: in the assay text read “7-dehydroxylation” for “C-24 Deamination”; in short: as §5

SMILES | Rs [1] | Rs [2] | Rs [3] | Rs [4] | solubility [5] | [ALP]max [6] | [LDH]max [7] | CMC [8] | Smax [9] | Smax [10] | Smax [11] | Smax [12] | Smax [13] | Smax [14] | Smax [15] | Smax [16] | rK [17] | half-life [18] | logP [20] | CMpH [22] | further results
CO[C@H]1C[C@H](C(=O)O)N(C(=O)CCC(C)C2CC[C@H]3[C@@H]4[C@@H](O)CC5C[C@H](O)CC[C@]5(C)[C@H]4CC[C@]23C)C1 (stereo partly drawn) | 0.8 µM/min/kg | 2.64 mL/h/kg | 12 nM/min/kg | 0.12 µM/min/kg | 30 µM (≈ 15.6 µg/mL) | 30 IU/L | 14 UI l-1 | 29 mM | 5.04 mL/h/kg | 0.71 µM/min/kg | 6.96 µM/min/kg | 4.67 µM/min/kg | 11.1 µM/min/kg | 5.4 mL/h/kg | 28 nM/min/kg | 0.28 µM/min/kg | 0.7 | > 72 h | 3.86 | 6.5 | half-life [19]: > 72 h; pKa [21]: 3.5
C[C@H](CCC(=O)O)[C@H]1CC[C@H]2[C@@H]3[C@@H](O)C[C@@H]4C[C@H](O)CC[C@]4(C)[C@H]3CC[C@]12C [URSODIOL] | 0.0008 µM/min/g | – | 24 nM/min/kg | – | 8 µM (≈ 3.14 µg/mL) | 217 IU/L | 115 UI l-1 | – | 4.32 mL/h/kg | 0.00018 µM/min/g | – | – | – | 6.96 mL/h/kg | 55 nM/min/kg | – | 1 | – | – | 8.4 | Rs [23]: 0.00012 µM/min/g; CMC [24]: 26 mM; Smax [25]: 1.56 µM/min/kg; Smax [26]: 1.72 µM/min/kg; Smax [27]: 0.0042 µM/min/g; Smax [28]: 0.00026 µM/min/g; logP [29]: 5.69; half-life [30]: 2 h; Rs [31]: 2.82 mL/h/kg
CC(CCC(=O)N1CCC[C@@H]1C(=O)O)C1CC[C@H]2[C@@H]3C[C@H](O)C4C[C@H](O)CC[C@]4(C)[C@H]3CC[C@]12C (stereo partly drawn) | 1.4 µM/min/kg | 2.82 mL/h/kg | 46 nM/min/kg | 0.21 µM/min/kg | 52 µM (≈ 25.5 µg/mL) | 57 IU/L | 95 UI l-1 | 25 mM | 4.98 mL/h/kg | 0.42 µM/min/kg | 3.88 µM/min/kg | 3.02 µM/min/kg | 5.7 µM/min/kg | 4.02 mL/h/kg | 60 nM/min/kg | 0.34 µM/min/kg | 0.94 | > 72 h | 4.41 | 6.6 | half-life [32]: > 72 h; pKa [21]: 3.9
CC(CCC(=O)N1C[C@@H](O)C[C@@H]1C(=O)O)C1CC[C@H]2[C@@H]3[C@@H](O)CC4C[C@H](O)CC[C@]4(C)[C@H]3CC[C@]12C (stereo partly drawn) | 0.9 µM/min/kg | 2.76 mL/h/kg | 31 nM/min/kg | 0.12 µM/min/kg | 250 µM (≈ 126 µg/mL) | 31 IU/L | 10 UI l-1 | 10 mM | 5.4 mL/h/kg | 0.37 µM/min/kg | 4.98 µM/min/kg | 3.27 µM/min/kg | 6.3 µM/min/kg | 5.82 mL/h/kg | 68 nM/min/kg | 0.25 µM/min/kg | 0.6 | > 72 h | 3.59 | 4.7 | half-life [19]: > 72 h; pKa [21]: 3.1
CC(CCC(=O)N1CCC[C@@H]1C(=O)O)C1CC[C@H]2[C@@H]3[C@@H](O)CC4C[C@H](O)CC[C@]4(C)[C@H]3CC[C@]12C (stereo partly drawn) | 0.9 µM/min/kg | 3 mL/h/kg | 31 nM/min/kg | 0.11 µM/min/kg | 113 µM (≈ 55.3 µg/mL) | 32 IU/L | 16 UI l-1 | 15 mM | 5.16 mL/h/kg | 0.42 µmol/min/kg | 5.43 µM/min/kg | 3.22 µM/min/kg | 6 µM/min/kg | 5.4 mL/h/kg | 55 nM/min/kg | 0.28 µM/min/kg | 1.25 | > 72 h | 5.83 | 6 | half-life [19]: > 72 h; pKa [21]: 3.9
